Results: publication PMC8535816 (Science Advances, 2021)
pKd: −log10 of the molar value. Positions of bridges follow the written chain, without caps; N, C: chain ends. No end group written: not given here. *: point of attachment. Biotin = O=C1N[C@H]2[C@H](CS[C@H]2CCCCC(=O)*)N1; Ahx = NCCCCCC(=O)O

What was measured:
[1] = OCN level in CC and SC after ICV delivery into OCN^−/− mice; format: in vivo, mouse; conditions: ICV infusion 100 ng/day for 10 days, n = 5
OCN^−/− mice [2] = test: ICV delivery of OCN into OCN^−/− mice: OPC/OL numbers and myelin proteins; format: in vivo, mouse; conditions: ICV 100 ng/day for 10 days
Outline: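 OCN−/− mice received synthesized mouse OCN at 100 ng/day, or PBS, by ICV infusion for 10 days. For proliferation, BrdU at 100 μg/g was given i.p. 2 days before sacrifice, and sections were co-stained for BrdU/PDGFRα. For differentiation, BrdU at 200 μg/g was pulsed for four consecutive days from the start of treatment, with BrdU/CC1 co-staining at the end. Positive cells were counted per 0.25 mm2 in CC.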

[3] = target: human GPR37 overexpressed on HEK293-based cells (human) (UniProt O15354); test: saturation binding of biotinylated ligand to transfected cells
WT mice = test: ICV delivery of OCN into WT mice: myelin PLP1 and MBP; format: in vivo, mouse; conditions: ICV 100 ng/day for 10 days, n ≥ 6
Outline: (§1)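 Synthesized mouse OCN at 100 ng/day, or PBS, was infused ICV for 10 days before analysis. Tissue protein was extracted in RIPA buffer with protease inhibitors and quantified by BCA. Then 30 to 50 μg was run on SDS-PAGE and blotted. Blots were blocked in 5% milk for 1 h, incubated with primary antibody overnight at 4°C, then with HRP-secondary for 1 h at room temperature.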

primary rat OLs [4] = test: Myelin PLP1 and MBP expression in primary rat OLs/OPCs in differentiation medium; format: cell-based; conditions: n = 3 independent experiments
primary rat OLs [5] = test: Myrf expression in primary rat OLs; format: cell-based; conditions: n = 3 independent experiments
Outline: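 OPCs came from forebrains of P1–P2 Sprague-Dawley rats. Mixed glia were grown up to 12 days on poly-L-lysine, and microglia were removed by shaking at 200 rpm. OPCs were transduced with lentiviral shRNA against GPR37, then differentiated with CNTF and T3 for 48 h. The resulting OLs were treated with the test compound in differentiation medium for 48 h before analysis.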

neurons = neurons (DRN, MRN, VTA, CA3); ref [16], [22], [51]; cited from earlier work
primary rat OLs [6] = test: cAMP production in primary rat OLs; format: cell-based
Outline: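 Rat OPCs were transduced with lentiviral shRNA against GPR37 and kept with CNTF and T3 for 48 h. They were then plated at 1 × 10^4/well on poly-L-lysine. Cells received forskolin plus the test compound at the indicated concentrations for 30 min. Intracellular cAMP was measured by cAMP-Glo Max luminescence to give concentration-response curves. Runs were repeated at least four times, each in triplicate.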

OCN^−/− mice [7] = test: Hot plate test; format: in vivo; conditions: mouse OCN 50 ng/g i.p. for 10 days, hot plate 53°C, n ≥ 6
Outline: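 Mice aged 8 weeks were placed on a hot plate held at 53°C. Latency was scored as the time to lick or flick a hind paw, or to jump. The plate temperature was calibrated to give a withdrawal response within 10 to 15 s in control mice. OCN−/− mice received synthesized mouse OCN at 50 ng/g body weight i.p. for 10 days before testing.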

[8] = system: OLs derived from primary rat OPCs; test: OL cell viability; format: cell-based; conditions: OCN 0 to 50 nM, up to 72 hours; MTT; n = 3 independent experiments
Outline: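 Rat OPCs were plated on poly-L-lysine at 1 × 10^4 per well in 96-well plates, in the presence of CNTF and T3. Cells were exposed to the test compound at 0 to 50 nM, or for up to 72 h. Viability was read with a commercial MTT kit.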

OLs from GPR37^−/− mice = test: MBP expression in primary OLs from GPR37^−/− mice; format: cell-based, mouse; conditions: OPC from GPR37^−/− mice induced with T3; n = 3 independent experiments
Outline: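 Primary OPCs were isolated from P7–P8 GPR37−/− mouse pups. They were differentiated into mature OLs with T3 and CNTF, then treated with the test compound. OPC purity and OL induction were checked with specific markers.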

human GPR37 [9] = target: T1, human GPR37 (Homo sapiens, UniProt O15354); test: cAMP production, GPR37-transfected HEK293 cells; format: cell-based; conditions: forskolin and/or OCN 30 min, cAMP-Glo Max
T1 sequence (O15354 27-613): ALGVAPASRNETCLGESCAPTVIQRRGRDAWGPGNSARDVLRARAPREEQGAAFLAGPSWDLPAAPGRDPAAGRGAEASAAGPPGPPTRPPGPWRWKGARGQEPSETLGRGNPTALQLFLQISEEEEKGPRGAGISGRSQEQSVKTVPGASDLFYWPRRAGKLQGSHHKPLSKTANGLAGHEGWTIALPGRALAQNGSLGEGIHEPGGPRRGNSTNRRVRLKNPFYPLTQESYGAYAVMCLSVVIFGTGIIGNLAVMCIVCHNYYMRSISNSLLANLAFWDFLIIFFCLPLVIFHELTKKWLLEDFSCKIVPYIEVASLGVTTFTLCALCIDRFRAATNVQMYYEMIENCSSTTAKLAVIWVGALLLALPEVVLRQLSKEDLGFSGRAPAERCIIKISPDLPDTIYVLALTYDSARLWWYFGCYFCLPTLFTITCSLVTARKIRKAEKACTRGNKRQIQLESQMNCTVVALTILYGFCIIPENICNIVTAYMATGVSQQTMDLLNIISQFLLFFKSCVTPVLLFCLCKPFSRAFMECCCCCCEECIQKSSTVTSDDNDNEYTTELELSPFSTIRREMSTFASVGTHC
Outline: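 HEK293 cells were transfected with human GPR37 for 48 h, then seeded on poly-L-lysine-coated plates. They were exposed to forskolin and/or graded OCN for 30 min. cAMP was measured by luminescent cAMP-Glo Max assay. At least four experiments, each in triplicate.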

primary rat OPCs = test: OPC proliferation; format: cell-based; conditions: OCN 20 nM; EdU incorporation; n = 3 independent experiments
Outline: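 Primary rat OPCs (P1–P2 Sprague-Dawley forebrain) were plated on poly-L-lysine at 1 × 10^4/well in 96-well plates. They were treated with the test compound at 20 nM before assessment. Proliferation was read by EdU incorporation with a commercial kit.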

human GPR37 [10] = target: T1, human GPR37; test: PRESTO-Tango β-arrestin recruitment, GPR37-transfected HTLA cells; format: cell-based
Outline: (§2)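 HTLA cells (HEK293 carrying a tTA-luciferase reporter and β-arrestin2–TEV), kept under puromycin 2 μg/ml plus hygromycin B 100 μg/ml, expressing GPR37-Tango or GPR37L1-Tango. Seeded on poly-L-lysine; the next day given graded OCN concentrations in assay buffer for 24 h. Luciferase reagent (20-fold diluted) added for 15–20 min at 20–25°C; luminescence read as RLU. Concentration-response curves fitted.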

human GPR37L1 [11] = test: PRESTO-Tango β-arrestin recruitment, GPR37L1-transfected HTLA cells; format: cell-based; conditions: cells expressing GPR37L1 (HTLA)
Outline: as §2

[12] = ref [15]–[18]; cited from earlier work
human GPR37 [13] = target: T1, human GPR37; test: ERK phosphorylation; format: cell-based; conditions: OCN 20 nM; GPR37-transfected HEK293 cells; immunoblot
Outline: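 Human GPR37 introduced into HEK293 cells by calcium-phosphate transfection, then exposed to OCN 20 nM. Lysates made in RIPA buffer with protease inhibitors and assayed by BCA. 30–50 μg protein run on SDS-PAGE and blotted to PVDF or nitrocellulose. Blocked in 5% milk for 1 h, primary antibody overnight at 4°C, HRP secondary for 1 h at room temperature.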

GPR37^−/− mice = test: ICV delivery of OCN into GPR37^−/− mice: myelin PLP1 and MBP; format: in vivo, mouse; conditions: ICV 100 ng/day for 10 days, n ≥ 6
Outline: as §1

primary rat OLs [14] = test: ERK phosphorylation; format: cell-based
human GPR37 [15] = target: T1, human GPR37; test: Intracellular calcium; format: cell-based; conditions: then OCN, GPR37-transfected HEK293-GCaMP6s cells
Outline: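 HEK293 cells stably expressing GCaMP6s (made by lentiviral infection of HEK293T) were transfected with human GPR37 for 48 h. Medium was swapped for HBSS with Ca2+/Mg2+ and cells held at 37°C for 30 min. Pretreatment was anti-GPR37 antibody or pertussis toxin, then OCN 20 nM. GCaMP6s fluorescence was imaged at 1 s intervals.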

human GPR37L1 [16] = test: Saturation binding of biotinylated OCN, GPR37L1-transfected cells; conditions: 2 hours at 37°C
Outline: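 HEK293T cells were transfected with GPR37L1 and replated on poly-L-lysine at 36 h. After 24 h they received serial dilutions of biotinylated OCN in 0.5% BSA/Ca2+/Mg2+ PBS for 2 h at 37°C. Cells were then washed, fixed in 4% PFA, permeabilised with 0.3% Triton, given extra-avidin peroxidase for 30 min and TMB, and read at 450 nm. Nonspecific binding used 100 μM unlabelled OCN; specific binding was total minus nonspecific; Kd came from saturation curves.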

Which “OCN level in CC and SC” value [1] does the source give for “YLGASVPSPDPLEPTREQCELNPACDELSDQYGLKTAYKRIYGITI [mouse OCN]” here?
The value was “significant increase”.

And the “BrdU^+/CC1^+ differentiation OLs” value (OCN^−/− mice [2]; CC of OCN^−/− mice)?
Its value is “decreased”.

What about the “CC1^+ cells” value (OCN^−/− mice [2]; CC of OCN^−/− mice) of the same substance?
Its value is “decreased”.

What about the “numbers of BrdU^+/PDGFRα^+ proliferative OPCs” value (OCN^−/− mice [2]; CC of OCN^−/− mice) of the same substance?
Its value is “rarely affected”.

What about the “numbers of total PDGFRα^+ OPCs” value (OCN^−/− mice [2]; OCN^−/− mice) of the same substance?
Its value is “rarely affected”.

What about the “expression of myelin PLP1 and MBP” value (OCN^−/− mice [2]; white matter regions (CC, SC) of OCN^−/− mice, n = 6) of the same substance?
Its value is “decreased”.

With “biotinylated osteocalcin (OCN), species not stated (peptide)” as the substance, how does the pKd [3] read?
The pKd was 7.85.

With “osteocalcin (YLGASVPSPDPLEPTREQCELNPACDELSDQYGLKTAYKRIYGITI; biotin (Biotin Protein Labeling Kit, Roche; sites not stated)) [OCN]” as the substance, how does the “expression of myelin PLP1 and MBP in CC” value (WT mice) read?
The value was “significant down-regulation”.

What about the “OCN's suppression of the MBP level with GPR37L1 silenced” value (primary rat OLs [4]; primary rat OLs, GPR37L1 shRNA) of the same substance?
Its value is “unable to inhibit OCN’s suppression of the MBP level”.

And the “expression of myelin PLP1 and MBP” value (primary rat OLs [4]; primary rat OPCs in differentiation medium, immunoblot, immunostaining)?
Its value is “dose-dependent reduction”.

And the “down-regulation of Myrf by OCN with GPR37 knockdown” value (primary rat OLs [5]; GPR37 shRNA, OCN 20 nM)?
The value was “abolished”.

And the “expression of Myrf” value (primary rat OLs [5])?
Its value is “dose-dependently inhibited”.

What about the “synthesis of monoamine neurotransmitters” value (neurons) of the same substance?
The value was “promote the synthesis of monoamine neurotransmitters”.

What about the “synthesis of γ-aminobutyric acid (GABA)” value (neurons) of the same substance?
The value was “reduce the synthesis of γ-aminobutyric acid (GABA)”.

What about the “OCN-induced inhibition of intracellular cAMP production with GPR37 silenced” value (primary rat OLs [6]; GPR37 shRNA) of the same substance?
The value was “substantially prevented”.

What about the “intracellular cAMP level” value (primary rat OLs [6]; forskolin and OCN 30 min) of the same substance?
The value was “reduction of the intracellular cAMP level”.

What about the “deficit of thermal sensitivity (paw lick latency)” value (OCN^−/− mice [7]) of the same substance?
The value was “partially rescued”.

What about the OL cell viability [8] of the same substance?
The OL cell viability was “no effects”.

What about the “myelin MBP response to OCN, GPR37 absent” value (OLs from GPR37^−/− mice) of the same substance?
Its value is “unresponsive”.

What about the cAMP production (human GPR37 [9]) of the same substance?
Its cAMP production is “significantly inhibited cAMP production”.

What about the OPC proliferation (primary rat OPCs) of the same substance?
The OPC proliferation was “no effects”.

What about the “luciferase activity (β-arrestin recruitment)” value (human GPR37 [10]) of the same substance?
Its value is “dose-dependent increase”.

What about the “luciferase responses (β-arrestin recruitment)” value (human GPR37L1 [11]) of the same substance?
Its value is “failed to exert luciferase responses”.

What about the “ability of crossing the blood-brain barrier” value [12] of the same substance?
Its value is “crossing the blood-brain barrier (BBB)”.

What about the ERK phosphorylation (human GPR37 [13]) of the same substance?
The ERK phosphorylation was “stimulated ERK phosphorylation”.

What about the “expression of myelin PLP1 and MBP in CC” value (GPR37^−/− mice) of the same substance?
Its value is “absent”.

What about the ERK phosphorylation (primary rat OLs [14]; myelinating primary rat OLs) of the same substance?
The ERK phosphorylation was “boost of ERK phosphorylation”.

Which results are given for “pertussis toxin [PTX, reference compound]”?
effect of pretreatment on OCN-caused reduction of the intracellular cAMP level (primary rat OLs [6]; PTX pretreatment): blocked; effect of pretreatment on OCN-triggered increase of iCa^2+ (human GPR37 [15]): abolished; effect of pretreatment on OCN-caused boost of ERK phosphorylation (primary rat OLs [14]; PTX pretreatment, primary rat OLs): blocked

With “{Biotin-Ahx}-YLGASVPSPDPLEPTREQCELNPACDELSDQYGLKTAYKRIYGITI (disulfide 19-25; N-terminus assumed) [biotinylated OCN]” as the substance, how does the “binding to GPR37L1” value (human GPR37L1 [16]) read?
The value was “bound to GPR37 rather than GPR37L1”.
